In the library only some 3.8% were active in any assay of this set; here they are far more common.
MrgX1 antagonist: antagonists of human MrgX1 receptor. B-score at 10 µM. actives 1.3% (n = 310,000). MRGX1-HEK293 calcium flux, Fluo-4, BAM8-22 antagonism; stronger effect = lower value. Q96LB2;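 active means calcium-response B-score plate-corrected more than 3 library SD below zero, starting fluorescence within 5 deviations, no agonist response on first addition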;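 further: peak minus trough fluorescence over baseline after final BAM8-22 challenge near maximal dose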
Target sequence (Q96LB2 whole entry, looked up): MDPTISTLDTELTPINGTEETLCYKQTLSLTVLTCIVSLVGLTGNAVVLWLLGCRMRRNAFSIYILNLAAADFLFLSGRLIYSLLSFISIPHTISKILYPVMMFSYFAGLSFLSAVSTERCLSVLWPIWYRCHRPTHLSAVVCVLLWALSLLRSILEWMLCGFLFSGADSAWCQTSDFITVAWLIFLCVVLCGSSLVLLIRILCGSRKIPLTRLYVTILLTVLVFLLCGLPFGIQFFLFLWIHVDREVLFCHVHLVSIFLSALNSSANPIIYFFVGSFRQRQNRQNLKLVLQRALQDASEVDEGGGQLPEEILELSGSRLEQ
Lipid droplet: hepatic lipid droplet formation modulation. actives 0.4% (n = 240,000). AML12 mouse hepatocytes, oleate lipid droplets, BODIPY imaging. inhibition, % at 6.5 µM;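 active means lipid droplet intensity inhibited by at least 50%, with more than 500 cells counted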
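Technique: fluorescence imaging, 20x objective, two fields per well / Assay system: AML12 hepatocytes (mouse) / Measure: % inhibition of lipid droplet signal / Doses: 6.5 µM single-point dosing / Incubation: overnight exposure / Reagent: 100 µM oleic acid challenge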
MrgX1 allo act: allosterically activates human MrgX1 receptor signaling. Q96LB2. MrgX1-HEK293, Fluo-4 calcium flux, FDSS; stronger effect = higher value. B-score at 10 µM. actives 0.63% (n = 310,000);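 active means plate-corrected calcium response at least 3 library SD above typical, normal starting fluorescence, not activating the receptor alone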;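 further: compound read alongside a low EC10 to EC30 dose of BAM8-22 agonist; peak minus trough fluorescence over baseline measured at the second addition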
RGS4 inh: human RGS4 inhibition | AID 463165 | B-score at 10 µM | actives 0.45% (n = 310,000) | HEK293 M3R/RGS4 inducible, Fluo-4 calcium flux; stronger effect = higher value; triggered by carbachol at its EC20;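 active means B-score, a plate-corrected calcium signal, over three deviations above library mean, with baseline fluorescence within five deviations of library mean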;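 further: RGS4 expression induced by doxycycline in cells with stable M3 receptor; B-score is computed from the integrated fluorescence ratio over baseline after carbachol; higher B-score means a larger calcium signal and so more RGS4 inhibition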
Target sequence (P49798 whole entry, looked up): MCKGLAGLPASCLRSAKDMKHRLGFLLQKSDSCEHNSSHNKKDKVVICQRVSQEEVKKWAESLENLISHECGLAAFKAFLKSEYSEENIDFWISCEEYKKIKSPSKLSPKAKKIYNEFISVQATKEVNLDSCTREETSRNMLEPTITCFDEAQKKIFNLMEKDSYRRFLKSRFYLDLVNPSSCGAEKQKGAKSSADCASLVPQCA
MrgX1 ag: activates human MrgX1 receptor signaling; Q96LB2; MrgX1-HEK293 cells, Fluo-4 calcium fluorescence, agonist mode; stronger effect = higher value; B-score at 10 µM; actives 0.44% (n = 310,000); AID 588627;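 active means calcium response B-score plate-corrected fluorescence ratio at least 3 library SD, with starting fluorescence B-score inside 5 SD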
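Material – MrgX1-expressing HEK293 cells · Input – 15,000 cells seeded per well · Dosing – compound as first of three additions · Times – overnight seeding, then 1 h dark dye loading · Measured by – kinetic Fluo-4 NW fluorescence of intracellular calcium · Read-out – B-scored fluorescence response ratio · Benchmarks – positive and negative control wells on each plate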
RGS4 act: RGS4 potentiation or activation; HEK293 M3R/inducible RGS4, carbachol calcium flux Fluo4; stronger effect = lower value; actives 0.92% (n = 310,000); AID 463111; B-score at 10 µM;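 active means B-score of the integrated calcium signal more than 4 SD below the library mean, with starting fluorescence not abnormally high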;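 further: negative B-score means reduced calcium response which marks RGS4 activation or potentiation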
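test system = HEK293 cells with stable M3R and inducible RGS4 | schedule = recording 10 s baseline at 1 Hz, 100 s post-agonist | technique = Fluo4-AM (2 µM) calcium-flux fluorescence, kinetic read | measure = Agonist-evoked peak-minus-minimum fluorescence over baseline, integrated ratio, B score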
Lipid drop inh: confirmation of inhibitors of hepatic lipid droplet formation; inhibition, % at 5.2 µM; actives 65% (n = 870); AML12 mouse hepatocytes, BODIPY lipid droplet imaging; droplets induced with 100 µM oleic acid; shares compounds with Lipid droplet;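 active means inhibition of lipid droplet metric at least 50%, with more than 300 cells in each of four replicates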
AML12 cytotox: AML12 hepatocyte cytotoxicity (counter-screen) | z-score at 5 µM | AID 463200 | AML12 mouse hepatocytes, DAPI nuclear morphology cytotoxicity imaging; stronger effect = higher value; cells fed 100 µM oleate overnight | actives 3% (n = 870) | shares compounds with Lipid droplet; in the data active means z-score above about 6.3;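 further: compound exposure lasted overnight at 37 °C before fixation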
AML12 tox ATP: confirmation of cytotoxicity in AML12 mouse hepatocytes; shares compounds with Lipid droplet; AML12 mouse hepatocyte viability, ATP luminescence; cells loaded with 100 µM oleic acid; cytotoxicity, % at 50 µM; 530 tested, under 10 active; AID 463219;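 active means cytotoxicity above 50% in each of four replicates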;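 further: compound exposure lasted overnight at 37 °C before the ATP read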
Numbers stand for hits; n = inactive; x = no result shown.

SMILES | MrgX1 antagonist | Lipid droplet | MrgX1 allo act | RGS4 inh | MrgX1 ag | RGS4 act | Lipid drop inh | AML12 cytotox | AML12 tox ATP
COc1c([N+](=O)[O-])cc(C(=O)NNC(=O)c2ccc(C)cc2)cc1[N+](=O)[O-] | n | 56 | n | n | n | n | n | n | x
COc1ccc(C)cc1S(=O)(=O)N(CC(=O)O)c1ccc(C)cc1 | n | 53 | n | n | n | n | n | n | x
c1ccc(CN2CCN(c3ncccn3)CC2)cc1 | n | n | n | n | n | n | x | x | x
CCOC(=O)c1cnc(Nc2nc3ccccc3o2)nc1C | n | n | n | n | n | n | x | x | x
CCCCc1ccc(/C=C2\C(=O)c3ccccc3C(O)=C2C(=O)OCC)cc1 | -10 | n | n | n | n | n | x | x | x
CC1CCC(C(C)C)C(OC(=O)C[n+]2cc(-c3ccc(Cl)cc3)n3c2CCC3)C1 (configuration not stated) | -7 | n | n | n | n | n | x | x | x
CCCNC1=CC(=O)CC(C)(C)C1 | n | 57.0 | n | n | n | n | n | n | x
COc1ccc(CCn2ccc(O)c(Cc3ccc(Cl)cc3)c2=O)cc1OC | n | 61 | n | n | n | n | 106 | n | n
C=CCn1c(=O)c2c(nc3n2CCCN3CCc2ccc(OC)c(OC)c2)n(C)c1=O | n | n | n | n | n | n | x | x | x
COc1ccc(CCNC(=O)c2cc(-c3ccccc3)c(N3CCOCC3)s2)c(OC)c1OC | n | 96 | n | n | n | n | 107 | n | n
COc1ccc(C(C(=O)NC(C)(C)C)N(C(=O)CCC(=O)Nc2cc(C)on2)c2c(C)cccc2C)cc1 (configuration not stated) | n | n | n | n | n | n | x | x | x
N=C1/C(=C\c2ccc(SCc3ccccc3)o2)C(=O)N=C2SC=NN12 | n | n | 8.7 | n | n | n | x | x | x
NC(N)=N/N=C/c1ccc2cccc(OCc3ccccc3)c2n1 | -5.3 | n | n | n | n | n | x | x | x
COc1ccccc1CNc1ncccn1 | n | n | n | n | n | n | x | x | x
C#CCN1C(=O)S/C(=C\c2ccc(-c3ccc(C(=O)O)cc3C)o2)C1=O | n | x | 8.1 | n | n | n | x | x | x
N#Cc1ccc(N=c2ssnc2Cl)cc1 | n | x | n | n | 30.5 | n | x | x | x
Fc1ccc(-c2cnn3c(-c4cccs4)ccnc23)cc1 | x | 63 | x | n | x | n | 79 | n | x
C=C(C)C(=O)N1CC2(CC(c3cccc(NC(=O)/C=C\C=C/C)c3)=NO2)C[C@H]1C(N)=O (some centres not stated) | n | 54 | n | n | n | n | n | n | x
CCOc1ccc(CCNC(=O)CCC(=O)N2CCOc3ccccc32)cc1OCC | n | 83 | n | n | n | n | 111 | n | n
COc1ccc(N=Nc2nc(-c3ccccc3)c(-c3ccccc3)[nH]2)cc1 | n | 100 | n | n | n | n | 108 | n | n
O=C(N/N=C/c1c(O)ccc2ccccc12)c1ccc(CO)nc1 | n | n | n | n | n | n | x | x | x
COc1cc2nc(Nc3cccc(F)c3)nc(N)c2cc1OC | n | n | n | n | n | -7 | x | x | x
CN1\C(=C/C=C/C=C/C=[N+](C)C)C(C)(C)c2ccccc21 | x | n | x | n | x | n | x | x | x
Cc1cc(N/N=C/c2cccc(Cl)c2)nc(NCc2ccccc2)n1 | n | n | n | n | n | -7.67 | x | x | x
CCOc1ccc2c(c1)-c1c(ssc1=S)C(C)(C)N2C | n | 57 | n | n | n | n | 102 | n | n
SMILES | MrgX1 antagonist | Lipid droplet | MrgX1 allo act | RGS4 inh | MrgX1 ag | RGS4 act | Lipid drop inh | AML12 cytotox | AML12 tox ATP
CC(=O)c1ccc(-n2nncc2-c2ccc([N+](=O)[O-])cc2)cc1 | n | n | n | n | n | n | x | x | x
Cc1ncc(CN=Cc2ccc(Cl)cc2)c(N)n1 | n | n | n | n | n | n | x | x | x
O=S(=O)(c1ccccc1)N1N=C(c2cccs2)CC1c1ccc(F)cc1 (configuration not stated) | n | x | n | n | n | n | x | x | x
CC(=O)N/C(=C/c1ccc2c(c1)OCO2)C(=O)NCc1ccccc1 | n | n | n | n | n | n | x | x | x
Fc1ccc(N=c2ssnc2Cl)c(F)c1 | n | n | n | n | 35.2 | n | x | x | x
COc1cc(C2=NC(CO)(CO)CO2)cc(OC)c1OC | n | n | n | n | n | n | x | x | x
CCOC(=O)Cc1nc(-c2cccc(C(F)(F)F)c2)no1 | n | n | n | n | n | n | x | x | x
C=C(C)Cn1c(N2CCC(Cc3ccccc3)CC2)nc2c1c(=O)[nH]c(=O)n2C | n | 63.6 | n | n | n | n | 106.7 | n | n
Cc1ccc(Cl)cc1N1CCN(C(=O)Cn2ncn3cccc3c2=O)CC1 | n | n | n | n | n | n | x | x | x
CCN(CC)C(=O)C1CCN(c2ncnc3c2cnn3-c2ccc(C)cc2C)CC1 | n | n | n | n | n | n | x | x | x
COC(=O)/C(=C/c1ccc2c(c1)c1ccccc1n2C)NC(=O)c1ccccc1 | n | 83 | n | n | n | n | 80 | n | n
COc1ccc(-c2sc(Nc3ccccc3)n[n+]2-c2ccc(F)cc2)cc1Br | n | n | n | n | n | n | x | x | x
Cc1ccc(S(=O)(=O)Nc2ccccc2C(=O)N2CCN(C)CC2)cc1 | n | n | n | n | n | n | x | x | x
Cc1ccc(S(=O)(=O)CCN2CCC(n3cccc3)CC2)cc1 | n | n | n | n | n | n | x | x | x
CCOC(=O)C1(CC)NC(c2ccc(OC)c(OC)c2)C2C(=O)N(c3cccc(C(C)=O)c3)C(=O)C21 (configuration not stated) | n | n | n | n | n | n | x | x | x
O=C(Nc1ccc2c(c1)OCO2)C1CC(=O)N(c2ccc(F)cc2)C1 (configuration not stated) | n | n | n | n | n | n | x | x | x
